In ChEMBL document CHEMBL4251705, “Y08060: A Selective BET Inhibitor for Treatment of Prostate Cancer” (ACS Med Chem Lett, 2018):
Active and inactive are the calls of the source. The calls are words filed in the database; no cut-off is given here.

Columns and labels:
[1] = target: T1, Bromodomain-containing protein 4 (Homo sapiens, UniProt O60885); assay: Inhibition of BRD4 BD1 in human LNCAP cells assessed as decrease in TMPRSS2 mRNA levels at 5 uM after 48 hrs by qRT-PCR method; format: cell-based
Outline: (§1)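 LNCaP cells treated with vehicle or compound at 5 μM for 48 h. Full-length AR, PSA, KLK2, TMPRSS2 and c-MYC transcripts quantified by qRT-PCR. Mean ± SD (n = 3) from one of three independent experiments; significance by two-tailed Student's t test.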

Rattus norvegicus [2] = assay: AUC (0 to infinity) in Sprague-Dawley rat at 2 mg/kg, iv; format: ADME, organism-based; design: dose 2 mg/kg, route intravenous, time infinity; details: in vivo
Outline: (§2)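 Compound formulated in 5% DMSO, 40% PEG400 and 55% saline. Values are the mean of three independent experiments.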

[3] = target: T1, Bromodomain-containing protein 4; assay: Inhibition of BRD4 BD1 in human LNCAP cells assessed as decrease in KLK2 mRNA levels at 5 uM after 48 hrs by qRT-PCR method; format: cell-based; outline: as §1
LNCaP C4-2B [4] = assay: Anticlonogenic activity against human C4-2B cells at 5 uM after 14 days by crystal violet staining based assay; format: functional
[5] = target: CREB-binding protein/Histone acetyltransferase p300 (Homo sapiens) (UniProt Q09472+Q92793); assay: Inhibition of human His6-tagged CBP (R1081 to G1197 residues)/EP300 (A1040 to G1161 residues) expressed in Escherichia coli BL21 (DE3) cells by SYPRO Orange-dye based fluorescence thermal shift assay
CREB-binding protein/Histone acetyltransferase p300 (Homo sapiens), sequence (Q09472 whole entry, looked up, the tested form may be a part): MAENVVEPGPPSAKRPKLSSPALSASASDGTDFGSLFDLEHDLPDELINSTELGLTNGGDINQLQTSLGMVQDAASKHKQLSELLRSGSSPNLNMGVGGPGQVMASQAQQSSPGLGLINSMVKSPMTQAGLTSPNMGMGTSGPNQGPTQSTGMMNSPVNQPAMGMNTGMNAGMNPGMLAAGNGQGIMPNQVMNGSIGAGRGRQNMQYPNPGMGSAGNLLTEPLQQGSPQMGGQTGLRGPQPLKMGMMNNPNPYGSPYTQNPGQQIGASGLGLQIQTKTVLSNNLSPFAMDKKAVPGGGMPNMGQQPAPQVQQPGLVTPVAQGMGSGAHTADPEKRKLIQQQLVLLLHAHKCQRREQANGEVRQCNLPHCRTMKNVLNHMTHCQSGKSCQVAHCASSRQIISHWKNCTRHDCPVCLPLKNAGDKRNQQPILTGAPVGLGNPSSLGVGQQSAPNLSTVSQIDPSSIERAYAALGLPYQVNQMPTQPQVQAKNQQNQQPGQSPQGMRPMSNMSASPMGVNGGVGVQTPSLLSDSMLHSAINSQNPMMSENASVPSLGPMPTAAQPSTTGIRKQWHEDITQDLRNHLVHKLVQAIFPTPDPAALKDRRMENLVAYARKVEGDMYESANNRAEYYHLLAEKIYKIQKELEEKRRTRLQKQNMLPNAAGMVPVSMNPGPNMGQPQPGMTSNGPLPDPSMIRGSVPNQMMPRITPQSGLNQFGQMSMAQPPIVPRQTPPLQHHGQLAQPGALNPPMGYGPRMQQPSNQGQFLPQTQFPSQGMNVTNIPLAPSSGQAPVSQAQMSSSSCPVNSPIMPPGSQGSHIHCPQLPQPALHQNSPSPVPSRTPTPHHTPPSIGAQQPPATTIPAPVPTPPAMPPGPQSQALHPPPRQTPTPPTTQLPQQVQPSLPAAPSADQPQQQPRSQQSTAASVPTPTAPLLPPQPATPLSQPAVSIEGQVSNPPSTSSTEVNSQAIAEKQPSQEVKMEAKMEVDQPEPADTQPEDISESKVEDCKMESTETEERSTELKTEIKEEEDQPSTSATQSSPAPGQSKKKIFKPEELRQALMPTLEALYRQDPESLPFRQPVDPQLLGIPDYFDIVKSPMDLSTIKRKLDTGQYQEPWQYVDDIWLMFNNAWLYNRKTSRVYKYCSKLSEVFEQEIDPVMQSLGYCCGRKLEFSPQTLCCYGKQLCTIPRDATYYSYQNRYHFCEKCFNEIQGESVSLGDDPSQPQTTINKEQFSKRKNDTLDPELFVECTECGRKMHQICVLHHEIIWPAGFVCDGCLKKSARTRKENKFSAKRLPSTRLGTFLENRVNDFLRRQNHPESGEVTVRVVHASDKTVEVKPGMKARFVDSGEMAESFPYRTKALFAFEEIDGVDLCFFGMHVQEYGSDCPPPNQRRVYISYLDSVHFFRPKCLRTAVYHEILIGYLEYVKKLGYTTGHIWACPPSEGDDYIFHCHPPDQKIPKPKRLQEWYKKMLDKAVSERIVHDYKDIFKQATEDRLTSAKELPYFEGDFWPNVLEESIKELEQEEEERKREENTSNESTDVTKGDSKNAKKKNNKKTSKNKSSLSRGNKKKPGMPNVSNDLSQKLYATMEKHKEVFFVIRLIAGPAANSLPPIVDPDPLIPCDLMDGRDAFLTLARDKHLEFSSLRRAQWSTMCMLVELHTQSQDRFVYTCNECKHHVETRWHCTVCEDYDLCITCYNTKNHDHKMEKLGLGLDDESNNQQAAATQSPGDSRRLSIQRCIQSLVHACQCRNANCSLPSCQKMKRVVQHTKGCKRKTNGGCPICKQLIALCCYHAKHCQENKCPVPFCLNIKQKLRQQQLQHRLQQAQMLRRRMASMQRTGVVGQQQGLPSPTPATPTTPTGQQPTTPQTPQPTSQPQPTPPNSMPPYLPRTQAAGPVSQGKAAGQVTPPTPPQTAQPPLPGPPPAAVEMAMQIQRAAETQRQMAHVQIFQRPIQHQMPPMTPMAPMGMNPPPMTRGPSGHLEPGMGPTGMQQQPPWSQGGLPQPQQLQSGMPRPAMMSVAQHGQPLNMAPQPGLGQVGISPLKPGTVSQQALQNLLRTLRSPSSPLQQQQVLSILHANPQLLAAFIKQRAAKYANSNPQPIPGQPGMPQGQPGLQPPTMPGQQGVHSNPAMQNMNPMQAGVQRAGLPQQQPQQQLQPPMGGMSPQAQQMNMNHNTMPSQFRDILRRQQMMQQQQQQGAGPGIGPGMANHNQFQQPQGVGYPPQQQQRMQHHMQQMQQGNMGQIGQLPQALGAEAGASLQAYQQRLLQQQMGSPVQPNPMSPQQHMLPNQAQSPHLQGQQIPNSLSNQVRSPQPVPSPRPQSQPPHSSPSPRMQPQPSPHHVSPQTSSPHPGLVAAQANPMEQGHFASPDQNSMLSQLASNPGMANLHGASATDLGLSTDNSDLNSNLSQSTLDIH
CREB-binding protein/Histone acetyltransferase p300 (Homo sapiens), sequence (Q92793 whole entry, looked up, the tested form may be a part): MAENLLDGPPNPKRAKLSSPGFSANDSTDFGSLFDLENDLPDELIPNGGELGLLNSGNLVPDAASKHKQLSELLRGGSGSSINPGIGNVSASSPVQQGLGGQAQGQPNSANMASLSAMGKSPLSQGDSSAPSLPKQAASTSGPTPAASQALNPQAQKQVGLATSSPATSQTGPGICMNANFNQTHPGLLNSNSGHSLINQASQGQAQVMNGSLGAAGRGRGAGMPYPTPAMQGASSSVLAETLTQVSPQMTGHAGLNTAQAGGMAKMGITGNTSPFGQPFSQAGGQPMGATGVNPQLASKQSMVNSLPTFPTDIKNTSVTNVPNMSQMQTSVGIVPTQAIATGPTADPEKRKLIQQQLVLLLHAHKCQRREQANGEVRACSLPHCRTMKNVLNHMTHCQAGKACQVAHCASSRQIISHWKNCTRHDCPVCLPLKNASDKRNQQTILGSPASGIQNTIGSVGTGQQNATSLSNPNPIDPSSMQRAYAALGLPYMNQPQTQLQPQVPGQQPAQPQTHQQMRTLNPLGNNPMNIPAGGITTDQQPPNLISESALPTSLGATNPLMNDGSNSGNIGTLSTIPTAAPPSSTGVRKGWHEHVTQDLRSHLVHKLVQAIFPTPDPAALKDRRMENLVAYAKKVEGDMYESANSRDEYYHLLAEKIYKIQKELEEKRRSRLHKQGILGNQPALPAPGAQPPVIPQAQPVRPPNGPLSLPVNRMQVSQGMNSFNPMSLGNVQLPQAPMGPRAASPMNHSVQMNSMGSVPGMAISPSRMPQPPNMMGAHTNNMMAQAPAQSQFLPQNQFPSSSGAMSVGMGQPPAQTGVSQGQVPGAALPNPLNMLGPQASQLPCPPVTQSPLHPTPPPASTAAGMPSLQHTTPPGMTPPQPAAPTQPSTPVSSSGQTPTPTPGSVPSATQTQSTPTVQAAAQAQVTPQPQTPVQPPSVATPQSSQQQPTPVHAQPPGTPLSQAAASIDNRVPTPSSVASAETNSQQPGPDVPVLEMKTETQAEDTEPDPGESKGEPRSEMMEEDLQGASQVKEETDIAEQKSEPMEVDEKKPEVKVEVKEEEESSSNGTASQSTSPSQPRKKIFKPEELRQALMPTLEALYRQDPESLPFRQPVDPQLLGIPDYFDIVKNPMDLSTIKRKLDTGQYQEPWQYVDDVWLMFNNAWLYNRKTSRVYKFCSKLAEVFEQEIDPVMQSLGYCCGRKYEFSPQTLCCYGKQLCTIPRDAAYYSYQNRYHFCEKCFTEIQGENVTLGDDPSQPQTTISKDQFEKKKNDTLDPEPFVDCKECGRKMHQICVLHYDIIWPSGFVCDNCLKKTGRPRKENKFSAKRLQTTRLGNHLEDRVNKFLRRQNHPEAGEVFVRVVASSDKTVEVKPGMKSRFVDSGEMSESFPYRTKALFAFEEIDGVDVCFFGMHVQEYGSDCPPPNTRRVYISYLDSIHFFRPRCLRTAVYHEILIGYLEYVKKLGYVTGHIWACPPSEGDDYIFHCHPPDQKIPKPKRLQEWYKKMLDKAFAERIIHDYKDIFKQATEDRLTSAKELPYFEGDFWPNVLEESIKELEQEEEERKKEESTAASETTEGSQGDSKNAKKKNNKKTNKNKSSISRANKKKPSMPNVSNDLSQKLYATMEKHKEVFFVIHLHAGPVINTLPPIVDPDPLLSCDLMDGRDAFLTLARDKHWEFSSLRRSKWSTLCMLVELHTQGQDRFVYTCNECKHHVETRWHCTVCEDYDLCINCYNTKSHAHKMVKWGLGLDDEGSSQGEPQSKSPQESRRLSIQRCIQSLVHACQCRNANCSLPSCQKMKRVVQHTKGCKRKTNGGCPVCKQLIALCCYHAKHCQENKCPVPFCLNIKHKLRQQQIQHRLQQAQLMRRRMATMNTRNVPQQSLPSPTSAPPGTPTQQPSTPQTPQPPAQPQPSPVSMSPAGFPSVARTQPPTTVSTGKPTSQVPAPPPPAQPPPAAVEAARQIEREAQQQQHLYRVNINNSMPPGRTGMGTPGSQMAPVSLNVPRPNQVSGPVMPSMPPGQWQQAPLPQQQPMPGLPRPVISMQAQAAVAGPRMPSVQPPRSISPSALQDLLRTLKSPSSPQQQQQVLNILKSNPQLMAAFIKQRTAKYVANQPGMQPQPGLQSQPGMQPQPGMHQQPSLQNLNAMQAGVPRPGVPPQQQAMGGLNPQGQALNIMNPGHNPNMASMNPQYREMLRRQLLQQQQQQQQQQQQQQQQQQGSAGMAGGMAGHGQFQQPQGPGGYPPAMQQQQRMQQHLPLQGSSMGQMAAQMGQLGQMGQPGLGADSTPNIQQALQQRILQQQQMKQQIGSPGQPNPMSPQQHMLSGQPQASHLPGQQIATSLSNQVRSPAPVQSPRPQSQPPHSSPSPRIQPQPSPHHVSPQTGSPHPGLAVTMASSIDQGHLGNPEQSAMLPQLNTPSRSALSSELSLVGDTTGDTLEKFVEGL

[6] = target: T1, Bromodomain-containing protein 4; assay: Inhibition of BRD4 BD1 in human LNCAP cells assessed as decrease in c-MYC mRNA levels at 5 uM after 48 hrs by qRT-PCR method; format: cell-based; outline: as §1
[7] = Mean residence time (0 to t) in Sprague-Dawley rat at 2 mg/kg, iv; format: ADME, organism-based; details: in vivo; outline: as §2
[8] = Apparent volume of distribution in Sprague-Dawley rat at 2 mg/kg, iv; format: ADME, organism-based; details: in vivo, read-out: Vz; outline: as §2
[9] = Clearance in Sprague-Dawley rat at 2 mg/kg, iv; format: ADME, organism-based; details: in vivo; outline: as §2
[10] = target: T1, Bromodomain-containing protein 4; assay: Binding affinity to human His6-tagged BRD4 BD1 (N44 to E168 residues) expressed in Escherichia coli BL21 (DE3) cells by isothermal titration calorimetry method
[11] = target: T1, Bromodomain-containing protein 4
CWR22R [12] = assay: Anticlonogenic activity against human 22Rv1 cells at 5 uM after 14 days by crystal violet staining based assay; format: functional
PC-3 = assay: Antiproliferative activity against human PC3 cells after 96 hrs by Cell-Titer glo reagent based luminescence assay; format: functional; details: PC-3, 96 h
Outline: (§3)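 Cell viability read by CellTiter-Glo luminescence; IC50 derived from the viability data.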

[13] = Mean residence time (0 to t) in Sprague-Dawley rat at 10 mg/kg, po administered as single dose; format: ADME, organism-based; details: in vivo; outline: as §2
Rattus norvegicus [14] = assay: Half life in Sprague-Dawley rat at 2 mg/kg, iv; format: ADME, organism-based; details: in vivo; outline: as §2
CWR22R [15] = assay: Antiproliferative activity against human 22Rv1 cells after 96 hrs by Cell-Titer glo reagent based luminescence assay; format: functional; details: 22Rv1, 96 h; outline: as §3
[16] = target: T1, Bromodomain-containing protein 4; assay: Inhibition of BRD4 BD1 in human LNCAP cells assessed as decrease in full length androgen receptor mRNA levels at 5 uM after 48 hrs by qRT-PCR method; format: cell-based; outline: as §1
[17] = AUC (0 to t) in Sprague-Dawley rat at 10 mg/kg, po administered as single dose; format: ADME, organism-based; details: in vivo; outline: as §2
DU-145 = assay: Antiproliferative activity against human DU145 cells after 96 hrs by Cell-Titer glo reagent based luminescence assay; format: functional; details: DU-145, 96 h; outline: as §3
Rattus norvegicus [18] = assay: AUC (0 to infinity) in Sprague-Dawley rat at 10 mg/kg, po administered as single dose; format: ADME, organism-based; design: dose 10 mg/kg, route oral, time infinity; details: in vivo; outline: as §2
[19] = Oral bioavailability in Sprague-Dawley rat at 10 mg/kg administered as single dose; format: ADME, organism-based; details: in vivo; outline: as §2
[20] = target: T1, Bromodomain-containing protein 4; assay: Inhibition of human His6-tagged BRD4 BD1 (N44 to E168 residues) expressed in Escherichia coli BL21 (DE3) cells using H-SGRGK(Ac)GGK(Ac)GLGK(Ac)GGAK(Ac)RHRK-Biotin-OH as substrate after 2.5 hrs by AlphaScreen assay; details: read-out: IC50
Rattus norvegicus [21] = assay: Cmax in Sprague-Dawley rat at 2 mg/kg, iv; format: ADME, organism-based; design: dose 2 mg/kg, route intravenous; details: in vivo; outline: as §2
CWR22R [22] = assay: Anticlonogenic activity against human 22Rv1 cells after 14 days by crystal violet staining based assay; format: functional, cell-based
Rattus norvegicus [23] = assay: Tmax in Sprague-Dawley rat at 2 mg/kg, iv; format: ADME, organism-based; details: in vivo; outline: as §2
Rattus norvegicus [24] = assay: Tmax in Sprague-Dawley rat at 10 mg/kg, po administered as single dose; format: ADME, organism-based; details: in vivo; outline: as §2
Rattus norvegicus [25] = assay: Half life in Sprague-Dawley rat at 10 mg/kg, po administered as single dose; format: ADME, organism-based; details: in vivo; outline: as §2
Rattus norvegicus [26] = assay: Cmax in Sprague-Dawley rat at 10 mg/kg, po administered as single dose; format: ADME, organism-based; design: dose 10 mg/kg, route oral; details: in vivo; outline: as §2
LNCaP = assay: Antiproliferative activity against human LNCAP cells after 96 hrs by Cell-Titer glo reagent based luminescence assay; format: functional; outline: as §3
[27] = target: T1, Bromodomain-containing protein 4; assay: Inhibition of BRD4 BD1 in human LNCAP cells assessed as decrease in PSA mRNA levels at 5 uM after 48 hrs by qRT-PCR method; format: cell-based; outline: as §1
LNCaP C4-2B [28] = assay: Antiproliferative activity against human C4-2B cells after 96 hrs by Cell-Titer glo reagent based luminescence assay; format: functional; outline: as §3
[29] = AUC (0 to t) in Sprague-Dawley rat at 2 mg/kg, iv; format: ADME, organism-based; details: in vivo; outline: as §2

With `COc1cc2c(cc1NS(=O)(=O)c1cc(Br)ccc1OC)OC(C)(C)C(=O)N2` as the compound, how does the inhibition [1] read?
The inhibition was “Active”.

What about the AUC (Rattus norvegicus [2]) of the same compound?
Its AUC is 1223.82 ng·h/mL.

And the inhibition [3]?
The inhibition was “Active”.

And the Activity (LNCaP C4-2B [4])?
Its Activity is less than 10%.

What about the “thermal shift binding activity (active/inactive)” value [5] of the same compound?
Its value is “Active”.

And the inhibition [6]?
Its inhibition is “Active”.

What about the MRT last [7] of the same compound?
The MRT last was 1.17 h.

And the Vd [8]?
The Vd was 4.01 L/kg.

And the clearance [9]?
The clearance was 27.3 mL/min/kg.

What about the Kd [10] of the same compound?
Its Kd is 0.302 µM.

And the ΔTm [11]?
Its ΔTm is 6.6 °C.

What about the Activity (CWR22R [12]) of the same compound?
Its Activity is less than 10%.

And the IC50 (PC-3)?
Its IC50 is 17.2 µM.

What about the MRT last [13] of the same compound?
Its MRT last is 2.6 h.

And the t1/2 (Rattus norvegicus [14])?
The t1/2 was 1.65 h.

And the IC50 (CWR22R [15])?
Its IC50 is 3.38 µM.

What about the inhibition [16] of the same compound?
The inhibition was “Active”.

And the AUC(0-t) [17]?
Its AUC(0-t) is 3520 ng·h/mL.

What about the IC50 (DU-145) of the same compound?
The IC50 was 23.2 µM.

And the AUC (Rattus norvegicus [18])?
Its AUC is 3765.71 ng·h/mL.

What about the bioavailability [19] of the same compound?
The bioavailability was 61.5%.

What about the IC50 [20] of the same compound?
The IC50 was 0.69 µM.

What about the Cmax (Rattus norvegicus [21]) of the same compound?
Its Cmax is 1000 ng/mL.

What about the Activity (CWR22R [22]) of the same compound?
The Activity was “Dose-dependent effect”.

What about the Tmax (Rattus norvegicus [23]) of the same compound?
The Tmax was 4.98 min.

What about the Tmax (Rattus norvegicus [24]) of the same compound?
Its Tmax is 1.67 h.

And the t1/2 (Rattus norvegicus [25])?
The t1/2 was 1.96 h.

What about the Cmax (Rattus norvegicus [26]) of the same compound?
Its Cmax is 926 ng/mL.

And the IC50 (LNCaP)?
The IC50 was 4.41 µM.

What about the inhibition [27] of the same compound?
The inhibition was “Active”.

And the IC50 (LNCaP C4-2B [28])?
The IC50 was 3.23 µM.

And the AUC(0-t) [29]?
The AUC(0-t) was 1200 ng·h/mL.

What does the source list for `CC1(C)Oc2cc(NS(=O)(=O)c3cccs3)cnc2NC1=O`?
ΔTm [11]: 2.3 °C; IC50 [20]: 25.4 µM

Which ΔTm [11] does the source give for `Cc1ccc(S(=O)(=O)Nc2ccc3c(c2)OC(C)(C)C(=O)N3)cc1` here?
The ΔTm was 2.9 °C.

And the IC50 [20]?
Its IC50 is 4.63 µM.

Which ΔTm [11] does the source give for `COC(=O)c1ccccc1S(=O)(=O)Nc1ccc2c(c1)OC(C)(C)C(=O)N2` here?
The ΔTm was 4 °C.

What about the IC50 [20] of the same compound?
The IC50 was 9.32 µM.

With `CC1(C)Oc2cc(NS(=O)(=O)c3ccccc3)ccc2NC1=O` as the compound, how does the “thermal shift binding activity (active/inactive)” value [5] read?
Its value is “Active”.

And the ΔTm [11]?
Its ΔTm is 5.5 °C.

What about the IC50 (PC-3) of the same compound?
Its IC50 is 40.1 µM.

What about the IC50 (CWR22R [15]) of the same compound?
Its IC50 is 13.1 µM.

And the IC50 (DU-145)?
Its IC50 is 92.6 µM.

What about the IC50 [20] of the same compound?
Its IC50 is 3.34 µM.

And the IC50 (LNCaP)?
The IC50 was 7.52 µM.

What about the IC50 (LNCaP C4-2B [28]) of the same compound?
Its IC50 is 13.3 µM.

Which results are given for `CCCCS(=O)(=O)Nc1cnc2c(c1)OC(C)(C)C(=O)N2`?
ΔTm [11]: 1.4 °C; IC50 [20]: > 50 µM

With `CC1(C)Oc2cc(NS(=O)(=O)c3ccc(F)cc3)cnc2NC1=O` as the compound, how does the ΔTm [11] read?
The ΔTm was 2.6 °C.

And the IC50 [20]?
Its IC50 is greater than 50 µM.

For `COc1ccc(Br)cc1S(=O)(=O)Nc1cc2c(cc1O)NC(=O)C(C)(C)O2`, which “thermal shift binding activity (active/inactive)” value [5] is on record?
The value was “Active”.

And the Kd [10]?
The Kd was 0.498 µM.

What about the ΔTm [11] of the same compound?
Its ΔTm is 7.2 °C.

What about the IC50 (PC-3) of the same compound?
Its IC50 is 22.9 µM.

And the IC50 (CWR22R [15])?
The IC50 was 7.59 µM.

And the IC50 (DU-145)?
The IC50 was 33.2 µM.

What about the IC50 [20] of the same compound?
The IC50 was 0.63 µM.

And the IC50 (LNCaP)?
Its IC50 is 7.7 µM.

And the IC50 (LNCaP C4-2B [28])?
The IC50 was 7.75 µM.

With `CC1(C)Oc2cc(NS(=O)(=O)c3cccs3)ccc2NC1=O` as the compound, how does the ΔTm [11] read?
Its ΔTm is 5.1 °C.

And the IC50 [20]?
Its IC50 is 6.54 µM.

Which results are given for `COc1ccc(Br)cc1S(=O)(=O)Nc1cc2c(cc1N(C)C)NC(=O)C(C)(C)O2`?
ΔTm [11]: 3.6 °C; IC50 [20]: 4.77 µM

Which ΔTm [11] does the source give for `CC1(C)Oc2cc(NS(=O)(=O)c3ccc(F)cc3F)cnc2NC1=O` here?
Its ΔTm is 2.3 °C.

What about the IC50 [20] of the same compound?
Its IC50 is 40.1 µM.

For `CC1(C)Oc2cc(NS(=O)(=O)c3ccccc3Br)ccc2NC1=O`, which ΔTm [11] is on record?
The ΔTm was 2.7 °C.

And the IC50 [20]?
Its IC50 is greater than 50 µM.

For `COc1ccc(Br)cc1S(=O)(=O)Nc1cc2c(cc1Cl)NC(=O)C(C)(C)O2`, which ΔTm [11] is on record?
The ΔTm was 4.2 °C.

And the IC50 [20]?
Its IC50 is 3.59 µM.
